Test results taken from ChEMBL document CHEMBL2401705, “Discovery of triazines as potent, selective and orally active PDE4 inhibitors” (Bioorg Med Chem Lett, 2013).
In brackets after ≈: the same amount, converted by molar mass.

Assays:
[1] = Intrinsic clearance in rat liver microsomes; assay type: ADME, Microsome; details: read-out: CLH
[2] = Aqueous solubility of the compound at pH 7.4; details: buffer
[3] = biological target: 3',5'-cyclic-AMP phosphodiesterase 4A (Homo sapiens, UniProt P27815); assay: Inhibition of human full length PDE4A4 expressed in baculovirus infected sf21 cells
[4] = test system: Mustela putorius furo; assay: Toxicity in po dosed ferret assessed as first emetic dose by measuring occurrence of vomiting episode after 6 hrs; assay type: organism-based; details: in vivo
In short: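 Ferrets were given oral doses and watched for 6 h after administration for a vomiting episode; the first emetic dose was reported in mg/kg.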

[5] = test system: Mustela putorius furo; assay: Inhibition of LPS-induced neutrophilia in ferret COPD model BAL-fluid at 0.01 mg/kg, po; assay type: functional
In short: (§1)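 Ferrets challenged by LPS inhalation, with compound given orally. Read-out is the change in neutrophil count in bronchoalveolar lavage fluid, expressed as percentage inhibition.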

[6] = biological target: serum albumin (Homo sapiens, UniProt P02768); assay: Binding affinity to human serum albumin; assay type: ADME; details: read-out: PB (converted)
[7] = test system: Mustela putorius furo; assay: Toxicity in iv dosed ferret assessed as first emetic dose by measuring occurrence of vomiting episode after 6 hrs; assay type: organism-based; details: in vivo
[8] = biological target: cGMP-inhibited 3',5'-cyclic phosphodiesterase 3A (Homo sapiens, UniProt Q14432); assay: Inhibition of human recombinant PDE3A
[9] = biological target: cGMP-dependent 3',5'-cyclic phosphodiesterase (Homo sapiens, UniProt O00408); assay: Inhibition of human recombinant PDE2A
[10] = test system: Blood; assay: Inhibition of TNFalpha production in human whole blood; assay type: functional, tissue-based
[11] = biological target: Cytochrome P450 1A1 (Homo sapiens, UniProt P04798); assay: Inhibition of CYP1A1 (unknown origin); assay type: ADME
[12] = test system: PBMC; assay: Inhibition of TNFalpha production in human PBMC; assay type: functional, cell-based
[13] = Inhibition of CYP3A4Q (unknown origin); assay type: ADME, Homo sapiens
[14] = biological target: Cytochrome P450 2C9 (Homo sapiens, UniProt P11712); assay: Inhibition of CYP2C9 (unknown origin); assay type: ADME
[15] = biological target: Cytochrome P450 2C19 (Homo sapiens, UniProt P33261); assay: Inhibition of CYP2C19 (unknown origin); assay type: ADME
[16] = test system: Rattus norvegicus; assay: Inhibition of LPS-induced neutrophil accumulation in rat lung at 0.1 mg/kg, po; assay type: functional
[17] = Half life in rat at 3 mg/kg, iv; assay type: ADME, organism-based; set-up: dose 3 mg/kg, route intravenous; details: in vivo
[18] = Inhibition of CYP3A4D (unknown origin); assay type: ADME, Homo sapiens
[19] = test system: Mustela putorius furo; assay: Inhibition of LPS-induced neutrophilia in ferret COPD model BAL-fluid at 0.1 mg/kg, po; assay type: functional; in short: as §1
[20] = Inhibition of bovine retina PDE6; set-up: species or system Bos taurus
[21] = biological target: Cytochrome P450 1A2 (Homo sapiens, UniProt P05177); assay: Inhibition of CYP1A2 (unknown origin); assay type: ADME
[22] = biological target: Dual specificity calcium/calmodulin-dependent 3',5'-cyclic nucleotide phosphodiesterase 1B (Homo sapiens, UniProt Q01064); assay: Inhibition of human recombinant PDE1B
[23] = Cmax in rat at 3 mg/kg, po; assay type: ADME, organism-based; set-up: dose 3 mg/kg, route oral; details: in vivo
[24] = Volume of distribution in rat at 3 mg/kg; assay type: ADME, organism-based; set-up: dose 3 mg/kg; details: in vivo
[25] = Clearance in rat at 3 mg/kg, iv; assay type: ADME, organism-based; set-up: dose 3 mg/kg, route intravenous; details: in vivo
[26] = biological target: 3',5'-cyclic-AMP phosphodiesterase 4B (Homo sapiens, UniProt Q07343); assay: Inhibition of full length PDE4B1 (unknown origin)
[27] = biological target: High affinity cGMP-specific 3',5'-cyclic phosphodiesterase 9A (Homo sapiens, UniProt O76083); assay: Inhibition of human recombinant PDE9A
[28] = Intrinsic clearance in dog liver microsomes; assay type: ADME, Canis lupus familiaris, Microsome; details: read-out: CLH
[29] = Inhibition of CYP3A4B (unknown origin); assay type: ADME, Homo sapiens
[30] = biological target: High affinity cAMP-specific and IBMX-insensitive 3',5'-cyclic phosphodiesterase 8A (Homo sapiens, UniProt O60658); assay: Inhibition of human recombinant PDE8A
[31] = biological target: Dual 3',5'-cyclic-AMP and -GMP phosphodiesterase 11A (Homo sapiens, UniProt Q9HCR9); assay: Inhibition of human recombinant PDE11A
[32] = Intrinsic clearance in human liver microsomes; assay type: ADME, Microsome; details: read-out: CLH
[33] = biological target: cGMP-specific 3',5'-cyclic phosphodiesterase (Homo sapiens, UniProt O76074); assay: Inhibition of human recombinant PDE5A
[34] = biological target: Cytochrome P450 2A6 (Homo sapiens, UniProt P11509); assay: Inhibition of CYP2A6 (unknown origin); assay type: ADME
[35] = Oral bioavailability in rat; assay type: ADME, organism-based; details: in vivo
[36] = biological target: 3',5'-cyclic-AMP phosphodiesterase 4D (Rattus norvegicus, UniProt P14270); assay: Inhibition of rat PDE4D3
[37] = biological target: cAMP and cAMP-inhibited cGMP 3',5'-cyclic phosphodiesterase 10A (Homo sapiens, UniProt Q9Y233); assay: Inhibition of human recombinant PDE10A
[38] = biological target: hERG (KCNH2) (Homo sapiens, UniProt Q12809); assay: Inhibition of human ERG at 10 uM
In short: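 hERG measured in a binding assay, reported as percent inhibition at 10 µM.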

[39] = biological target: Cytochrome P450 2D6 (Homo sapiens, UniProt P10635); assay: Inhibition of CYP2D6 (unknown origin); assay type: ADME
[40] = biological target: High affinity 3',5'-cyclic-AMP phosphodiesterase 7A (Homo sapiens, UniProt Q13946); assay: Inhibition of human full length PDE7A1 expressed in baculovirus infected sf21 cells
[41] = Inhibition of cytochrome P450 (unknown origin); assay type: ADME; details: human
[42] = biological target: Voltage-gated inwardly rectifying potassium channel KCNH2 (Homo sapiens, UniProt Q12809); assay: Inhibition of human ERG
In short: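 hERG was tested in a binding-format assay as percent inhibition at a single test concentration of 10 µM.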

[43] = biological target: Phosphodiesterase 4 (Homo sapiens, UniProt P27815+Q08499+Q07343+Q08493); assay: Inhibition of PDE4 (unknown origin); assay type: protein assay
[44] = species on record: Homo sapiens; assay: Selectivity ratio of IC50 for human full length PDE7A1 to IC50 for human full length PDE4A4
[45] = test system: Mustela putorius furo; assay: Inhibition of LPS-induced neutrophilia in ferret COPD model BAL-fluid at 10 mg/kg, po; assay type: functional

Sequence of serum albumin (P02768 whole entry): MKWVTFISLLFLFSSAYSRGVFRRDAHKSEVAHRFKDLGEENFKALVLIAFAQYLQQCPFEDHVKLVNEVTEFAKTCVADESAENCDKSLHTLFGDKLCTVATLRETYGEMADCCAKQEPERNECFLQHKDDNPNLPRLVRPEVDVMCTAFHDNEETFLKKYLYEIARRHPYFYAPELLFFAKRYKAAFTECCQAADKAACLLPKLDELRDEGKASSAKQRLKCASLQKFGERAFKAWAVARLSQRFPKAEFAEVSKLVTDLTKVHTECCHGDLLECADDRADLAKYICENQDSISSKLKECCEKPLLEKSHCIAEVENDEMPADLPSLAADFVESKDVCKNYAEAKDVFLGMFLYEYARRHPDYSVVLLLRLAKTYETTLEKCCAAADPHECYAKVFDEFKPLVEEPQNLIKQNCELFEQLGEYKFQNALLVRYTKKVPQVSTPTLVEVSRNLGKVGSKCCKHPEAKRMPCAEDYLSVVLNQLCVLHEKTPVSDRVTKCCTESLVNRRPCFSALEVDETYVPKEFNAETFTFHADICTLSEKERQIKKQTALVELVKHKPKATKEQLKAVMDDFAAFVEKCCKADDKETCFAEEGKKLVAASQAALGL
Sequence of 3',5'-cyclic-AMP phosphodiesterase 4A (P27815 whole entry): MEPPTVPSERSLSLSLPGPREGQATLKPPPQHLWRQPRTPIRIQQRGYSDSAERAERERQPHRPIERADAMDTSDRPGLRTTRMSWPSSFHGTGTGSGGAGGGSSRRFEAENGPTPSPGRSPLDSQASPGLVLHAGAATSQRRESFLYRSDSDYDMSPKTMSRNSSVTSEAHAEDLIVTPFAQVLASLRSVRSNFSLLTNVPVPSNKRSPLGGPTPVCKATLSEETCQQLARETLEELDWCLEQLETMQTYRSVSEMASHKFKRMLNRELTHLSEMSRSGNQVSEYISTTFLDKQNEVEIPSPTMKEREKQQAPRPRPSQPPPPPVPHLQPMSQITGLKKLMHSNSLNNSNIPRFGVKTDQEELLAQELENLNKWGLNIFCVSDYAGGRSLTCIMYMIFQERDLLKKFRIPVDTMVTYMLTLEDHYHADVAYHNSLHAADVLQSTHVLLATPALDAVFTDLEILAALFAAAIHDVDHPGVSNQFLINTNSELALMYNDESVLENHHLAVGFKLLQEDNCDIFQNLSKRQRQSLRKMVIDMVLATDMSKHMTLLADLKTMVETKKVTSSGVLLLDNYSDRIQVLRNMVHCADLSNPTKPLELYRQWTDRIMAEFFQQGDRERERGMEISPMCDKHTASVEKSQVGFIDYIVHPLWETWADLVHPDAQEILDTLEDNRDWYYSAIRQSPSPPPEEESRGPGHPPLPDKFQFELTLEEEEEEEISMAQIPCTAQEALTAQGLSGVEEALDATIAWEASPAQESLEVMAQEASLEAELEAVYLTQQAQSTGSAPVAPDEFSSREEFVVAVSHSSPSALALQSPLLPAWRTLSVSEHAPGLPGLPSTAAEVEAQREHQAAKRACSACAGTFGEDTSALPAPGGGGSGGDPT
Sequence of High affinity 3',5'-cyclic-AMP phosphodiesterase 7A (Q13946 whole entry): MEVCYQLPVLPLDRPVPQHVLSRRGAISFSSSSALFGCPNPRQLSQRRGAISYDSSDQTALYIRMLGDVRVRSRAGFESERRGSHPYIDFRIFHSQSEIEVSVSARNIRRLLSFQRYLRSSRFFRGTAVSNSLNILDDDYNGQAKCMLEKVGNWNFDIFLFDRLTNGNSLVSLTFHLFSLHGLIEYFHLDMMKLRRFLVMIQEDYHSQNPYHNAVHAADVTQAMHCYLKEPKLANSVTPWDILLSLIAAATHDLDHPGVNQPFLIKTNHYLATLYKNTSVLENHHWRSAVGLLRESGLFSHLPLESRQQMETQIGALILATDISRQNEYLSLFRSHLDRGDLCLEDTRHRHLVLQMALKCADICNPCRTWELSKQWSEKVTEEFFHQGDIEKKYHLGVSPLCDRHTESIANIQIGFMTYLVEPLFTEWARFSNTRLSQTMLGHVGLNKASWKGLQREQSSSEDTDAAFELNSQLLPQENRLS
Sequence of Voltage-gated inwardly rectifying potassium channel KCNH2 (Q12809 whole entry): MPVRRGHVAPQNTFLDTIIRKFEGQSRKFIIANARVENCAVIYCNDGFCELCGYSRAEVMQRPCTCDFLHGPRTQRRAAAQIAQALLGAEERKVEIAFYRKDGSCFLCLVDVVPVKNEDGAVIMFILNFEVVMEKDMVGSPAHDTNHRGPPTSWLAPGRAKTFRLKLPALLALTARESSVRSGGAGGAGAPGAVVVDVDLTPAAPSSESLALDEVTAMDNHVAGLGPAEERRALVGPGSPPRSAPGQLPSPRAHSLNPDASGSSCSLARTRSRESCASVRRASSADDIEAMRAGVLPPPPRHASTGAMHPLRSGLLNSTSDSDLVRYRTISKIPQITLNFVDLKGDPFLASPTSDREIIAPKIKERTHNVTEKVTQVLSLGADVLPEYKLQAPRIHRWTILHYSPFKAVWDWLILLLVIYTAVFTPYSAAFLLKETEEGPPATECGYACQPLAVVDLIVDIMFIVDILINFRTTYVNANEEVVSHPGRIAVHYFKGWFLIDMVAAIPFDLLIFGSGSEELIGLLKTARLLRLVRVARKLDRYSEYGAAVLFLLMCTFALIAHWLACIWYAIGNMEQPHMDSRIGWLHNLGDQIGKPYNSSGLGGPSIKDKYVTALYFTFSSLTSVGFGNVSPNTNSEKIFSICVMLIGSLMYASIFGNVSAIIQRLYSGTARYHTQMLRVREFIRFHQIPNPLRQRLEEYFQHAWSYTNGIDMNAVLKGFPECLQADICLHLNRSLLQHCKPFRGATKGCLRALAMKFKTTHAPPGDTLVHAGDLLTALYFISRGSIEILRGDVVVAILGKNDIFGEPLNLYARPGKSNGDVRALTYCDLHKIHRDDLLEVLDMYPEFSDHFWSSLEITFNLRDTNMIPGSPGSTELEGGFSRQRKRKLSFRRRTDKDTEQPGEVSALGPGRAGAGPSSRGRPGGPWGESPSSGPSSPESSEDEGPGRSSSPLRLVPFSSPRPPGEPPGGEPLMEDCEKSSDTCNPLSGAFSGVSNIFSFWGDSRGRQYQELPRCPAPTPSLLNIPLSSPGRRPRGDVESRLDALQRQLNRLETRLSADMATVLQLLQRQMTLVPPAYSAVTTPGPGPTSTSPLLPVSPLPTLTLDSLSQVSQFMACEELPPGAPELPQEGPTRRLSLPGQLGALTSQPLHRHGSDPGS
Sequence of cGMP-dependent 3',5'-cyclic phosphodiesterase (O00408 whole entry): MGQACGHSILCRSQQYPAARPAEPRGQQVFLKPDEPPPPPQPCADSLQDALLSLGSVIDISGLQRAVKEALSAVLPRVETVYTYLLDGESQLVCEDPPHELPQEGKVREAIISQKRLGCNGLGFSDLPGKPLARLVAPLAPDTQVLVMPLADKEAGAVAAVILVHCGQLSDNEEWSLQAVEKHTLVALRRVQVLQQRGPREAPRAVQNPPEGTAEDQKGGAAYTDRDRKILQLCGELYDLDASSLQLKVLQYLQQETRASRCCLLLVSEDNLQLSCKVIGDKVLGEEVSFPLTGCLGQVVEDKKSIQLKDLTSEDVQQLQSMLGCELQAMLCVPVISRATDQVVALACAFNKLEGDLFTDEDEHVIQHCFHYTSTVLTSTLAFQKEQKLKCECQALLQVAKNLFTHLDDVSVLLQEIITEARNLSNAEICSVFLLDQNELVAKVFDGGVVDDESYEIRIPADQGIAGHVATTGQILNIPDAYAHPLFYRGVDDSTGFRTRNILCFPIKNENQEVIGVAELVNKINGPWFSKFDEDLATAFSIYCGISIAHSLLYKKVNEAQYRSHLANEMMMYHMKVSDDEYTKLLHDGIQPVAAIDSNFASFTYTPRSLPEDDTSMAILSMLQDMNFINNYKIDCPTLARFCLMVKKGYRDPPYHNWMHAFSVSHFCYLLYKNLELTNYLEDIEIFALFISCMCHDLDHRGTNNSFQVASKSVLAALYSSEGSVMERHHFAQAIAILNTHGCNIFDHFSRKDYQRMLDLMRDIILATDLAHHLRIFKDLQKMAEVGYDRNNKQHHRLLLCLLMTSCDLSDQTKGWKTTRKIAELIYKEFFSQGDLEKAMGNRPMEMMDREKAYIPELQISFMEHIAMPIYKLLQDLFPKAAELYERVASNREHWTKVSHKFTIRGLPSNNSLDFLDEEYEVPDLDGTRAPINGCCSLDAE
Sequence of Cytochrome P450 2A6 (P11509 whole entry): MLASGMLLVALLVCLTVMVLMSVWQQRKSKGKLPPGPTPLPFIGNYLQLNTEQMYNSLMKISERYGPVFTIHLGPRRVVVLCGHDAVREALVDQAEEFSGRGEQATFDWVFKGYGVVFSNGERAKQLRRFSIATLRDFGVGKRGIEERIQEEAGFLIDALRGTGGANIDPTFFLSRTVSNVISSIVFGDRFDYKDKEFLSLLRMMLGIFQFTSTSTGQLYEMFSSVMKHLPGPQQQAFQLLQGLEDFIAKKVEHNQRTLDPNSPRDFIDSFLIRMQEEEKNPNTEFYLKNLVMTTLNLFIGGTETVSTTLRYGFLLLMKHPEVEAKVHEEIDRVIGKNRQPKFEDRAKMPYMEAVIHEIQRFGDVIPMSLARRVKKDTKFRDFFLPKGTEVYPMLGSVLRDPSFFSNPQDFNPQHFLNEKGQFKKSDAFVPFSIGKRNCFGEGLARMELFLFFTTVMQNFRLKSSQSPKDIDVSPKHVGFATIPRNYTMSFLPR
Sequence of Cytochrome P450 2C9 (P11712 whole entry): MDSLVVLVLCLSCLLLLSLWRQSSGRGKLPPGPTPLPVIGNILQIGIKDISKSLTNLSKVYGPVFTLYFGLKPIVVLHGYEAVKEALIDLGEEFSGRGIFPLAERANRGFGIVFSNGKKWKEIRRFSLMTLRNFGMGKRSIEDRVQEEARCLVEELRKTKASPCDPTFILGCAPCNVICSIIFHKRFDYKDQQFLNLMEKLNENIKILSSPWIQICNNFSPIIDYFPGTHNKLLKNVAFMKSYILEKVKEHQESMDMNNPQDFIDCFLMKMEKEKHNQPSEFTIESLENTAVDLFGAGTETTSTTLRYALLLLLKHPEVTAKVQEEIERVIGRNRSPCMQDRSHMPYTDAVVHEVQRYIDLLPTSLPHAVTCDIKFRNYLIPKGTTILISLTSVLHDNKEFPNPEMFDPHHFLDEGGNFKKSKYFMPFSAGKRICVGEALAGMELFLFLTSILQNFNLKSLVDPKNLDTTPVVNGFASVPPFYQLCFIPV

CCC(C)(C#N)Nc1nc(NC)nc(-n2cncn2)n1 (racemic)
CLint scaled [1]: 32 mL/min/kg | solubility [2]: 50 µg/mL (≈ 183 µM) | IC50 [3]: 2.4 nM

O=C(Nc1c(Cl)cncc1Cl)c1ccc(OC(F)F)c(OCC2CC2)c1 [ROFLUMILAST]
Activity [4]: 1 mg/kg | inhibition in vivo at 0.01 mg/kg [5]: 65% | fraction unbound [6]: 0.03 | solubility [2]: 1.3 µg/mL (≈ 3.22 µM)

COc1ccc(C2CNC(=O)C2)cc1OC1CCCC1 (racemic) [ROLIPRAM]
Activity [7]: 0.3 mg/kg | fraction unbound [6]: 0.42 | solubility [2]: 171 µg/mL (≈ 621 µM)

CNc1nc(NC2(C#N)CCCCCC2)nc(-n2cncn2)n1
CLint scaled [1]: 276 mL/min/kg | solubility [2]: 9 µg/mL (≈ 28.7 µM) | IC50 [3]: 0.42 nM

CCC(C#N)(CC)Nc1nc(NC)nc(-n2cncn2)n1
IC50 [8]: > 1000 nM | IC50 [9]: > 1000 nM | IC50 [10]: 55 nM | IC50 [11]: > 10 µM | IC50 [12]: 22 nM | IC50 [13]: > 10 µM | IC50 [14]: > 10 µM | IC50 [15]: > 10 µM | inhibition in vivo at 0.1 mg/kg [16]: 41% | half-life [17]: 102 min | IC50 [18]: > 10 µM | inhibition in vivo at 0.1 mg/kg [19]: 66% | Activity [4]: 3 mg/kg | IC50 [20]: > 1000 nM | IC50 [21]: > 10 µM | IC50 [22]: > 1000 nM | Cmax [23]: 669 ng/mL | Vd [24]: 0.5 L/kg | clearance [25]: 3.3 mL/min/kg | inhibition in vivo at 0.01 mg/kg [5]: 33% | IC50 [26]: 0.87 nM | IC50 [27]: > 1000 nM | CLint scaled [28]: < 1 mL/min/kg | IC50 [29]: > 10 µM | IC50 [30]: > 1000 nM | IC50 [31]: > 1000 nM | CLint scaled [32]: < 1 mL/min/kg | fraction unbound [6]: 0.49 | IC50 [33]: > 1000 nM | CLint scaled [1]: 26 mL/min/kg | solubility [2]: 165 µg/mL (≈ 574 µM) | IC50 [34]: > 10 µM | bioavailability [35]: 41% | IC50 [36]: 1.18 nM | IC50 [37]: > 1000 nM | IC50 [3]: 0.81 nM | inhibition at 10 µM [38]: 6% | IC50 [39]: > 10 µM

CNc1nc(NC(C#N)(C2CC2)C2CC2)nc(-n2cncn2)n1
CLint scaled [1]: 3.7 mL/min/kg | solubility [2]: 22 µg/mL (≈ 70.7 µM) | IC50 [3]: 0.89 nM

CNc1nc(NC2(C#N)CCCCC2)nc(-n2ccnc2)n1
IC50 [40]: 1.05 µM | inhibition (INH) [41]: Not Active | inhibition (INH) [42]: Not Active | CLint scaled [1]: 52 mL/min/kg | IC50 [3]: 6.6 nM

CNc1nc(NC2(C#N)CCCC2)nc(-n2cncn2)n1
CLint scaled [1]: 43 mL/min/kg | solubility [2]: 165 µg/mL (≈ 578 µM) | IC50 [3]: 1.4 nM

CNc1nc(NC2(C#N)CCCCC2C)nc(-n2cncn2)n1 (mixture of isomers)
CLint scaled [1]: 86 mL/min/kg | solubility [2]: 25 µg/mL | IC50 [3]: 0.15 nM

CCCC(C#N)(CC)Nc1nc(NC)nc(-n2cncn2)n1 (racemic)
CLint scaled [1]: 29 mL/min/kg | solubility [2]: 76 µg/mL (≈ 252 µM) | IC50 [3]: 1.1 nM

O=S1(=O)CCN(c2nc(NC3CC3)nc(C3CC3)n2)C1
IC50 [43]: 140 nM

CNc1nc(NC2(C#N)CCCCC2)nc(-n2cncn2)n1
IC50 [40]: > 5 µM | inhibition (INH) [41]: Not Active | Ratio IC50 [44]: > 1000 | inhibition (INH) [42]: Not Active | CLint scaled [1]: 52 mL/min/kg | solubility [2]: 11 µg/mL (≈ 36.7 µM) | IC50 [3]: 1.7 nM

COc1ccc([C@]2(C#N)CC[C@@H](C(=O)O)CC2)cc1OC1CCCC1 [CILOMILAST]
Activity [4]: 1 mg/kg | inhibition in vivo at 10 mg/kg [45]: 35% | fraction unbound [6]: 0.09 | solubility [2]: 17 µg/mL (≈ 49.5 µM)

CNc1nc(NC2(C#N)CCCCC2)nc(-n2cnc(C)n2)n1
IC50 [40]: > 5 µM | CLint scaled [1]: > 276 mL/min/kg | IC50 [3]: 1 nM
